Calls of active or inactive are those of the source. The rule behind the calls is not given here.

Type in all cases: cell-based
The target of assay [1] is T1, Protein cereblon/Carbonic anhydrase 2 (Homo sapiens, UniProt P00918+Q96SW2). Description: Protac activity at CRBN/CA-2 in HEK293 cells assessed as degradation of carbonic anhydrase-2 measured after 24 hrs by Western blot analysis. Conditions: dose <= 15.0 µM. The procedure, abridged: (§1)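 Nine-point dose response, 5 pM to 15 μM, in HEK293 cells for 24 h before lysis, three biological replicates; Western blot with hCAII normalized to β-actin and DMSO vehicle. DC50 (95% CI) and DMax from least-squares sigmoidal fit of concentrations below the hook region; log(inhibitor) vs response, three-parameter fit.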
(In general: In western blotting, separated proteins are transferred to a membrane and probed.)

For assay [2], the target named is T1, Protein cereblon/Carbonic anhydrase 2. The assay can be described thus: Protac activity at CRBN/CA-2 in HEK293 cells assessed as degradation of carbonic anhydrase-2. The method, boiled down: as §1
For assay [3] the target is unchanged. The assay can be described thus: Protac activity at CRBN/CA-2 in HEK293 cells assessed as degradation of carbonic anhydrase-2 at 15 uM measured after 24 hrs by Western blot analysis relative to control. The method, boiled down:
(§2)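 HEK293 cells (DMEM, 10% FBS, 37 °C, 5% CO2) plated at 2 × 10⁶/well, dosed in DMSO (0.5% final) 24 h before lysis at ~90% confluency. 30–50 μg lysate protein on SDS-PAGE, blotted with anti-hCAII and anti-β-actin, Cy5 secondary. hCAII/β-actin ratio normalized to DMSO wells, as % DMSO.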

Assay [4] has the same target. The assay can be described thus: Protac activity at CRBN/CA-2 in HEK293 cells assessed as degradation of carbonic anhydrase-2 at 50 nM preincubated for 1 hr with lenalidomide followed by compound addition and measured after 6 hrs by Western blot analysis.
Assay [5] has the same target. Description: Protac activity at CRBN/CA-2 in HEK293 cells assessed as degradation of carbonic anhydrase-2 at 50 pM measured after 24 hrs by Western blot analysis. The procedure, abridged: as §2
Assay [6] has the same target. The assay can be described thus: Protac activity at CRBN/CA-2 in HEK293 cells assessed as degradation of carbonic anhydrase-2 at 50 nM preincubated for 1 hr with acetazolamide followed by compound addition and measured after 6 hrs by Western blot analysis.
The target is the same in assay [7]. The assay can be described thus: Protac activity at CRBN/CA-2 in HEK293 cells assessed as degradation of carbonic anhydrase-2 at 50 nM preincubated for 1 hr with MG-132 followed by compound addition and measured after 6 hrs by Western blot analysis. The procedure, abridged:
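HEK293 cells pretreated 1 h with MG-132 at 1 μM, then 50 nM compound for 6 h; hCAII by Western blot, hCAII/β-actin relative to DMSO controls.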

Assay [8] has the same target. Description: Protac activity at CRBN/CA-2 in HEK293 cells assessed as degradation of carbonic anhydrase-2 at 50 nM by Western blot analysis. The following applies: time lower 0.0 hrs, time upper […]. The procedure, abridged:
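HEK293 cells given 50 nM compound for 0–48 h time course; hCAII abundance by Western blot, hCAII/β-actin normalized to DMSO vehicle.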

The target in assay [9] is Carbonic anhydrase 2 (Homo sapiens) (UniProt P00918). Description: Induction of in carbonic anhydrase-2 HEK293 cells assessed as degradation of carbonic anhydrase-2 at 5 uM measured after 24 hrs by Western blot analysis. The method, boiled down:
as §2

The EC50 is the concentration at which the effect is half-maximal. As to `NS(=O)(=O)c1ccc(C(=O)NCCCOCCCCOCCCNc2cccc3c2C(=O)N(C2CCC(=O)NC2=O)C3=O)cc1` (stereo not given), the Activity entry in assay [1] was “Dose-Dependent Effect”; in [3], 100%. Further, in [2], the half-maximal effective concentration (EC50) came out at 5 nM.

In the case of `NS(=O)(=O)c1ccc(C(=O)NCCCCCCCCCCCCNc2cccc3c2C(=O)N(C2CCC(=O)NC2=O)C3=O)cc1` (stereo not given), the result in assay [4], in assay [6] and in [7] was inactive. Besides, in assay [5], the outcome was Active. Besides, the Activity entry in [8] was “Dose-Dependent Effect”.

For the compound `CS(=O)(=O)c1ccc(C(=O)NCCCOCCCCOCCCNc2cccc3c2C(=O)N(C2CCC(=O)NC2=O)C3=O)cc1` (stereo not given), in assay [9], the outcome was inactive.

In the case of `NS(=O)(=O)c1ccc(C(=O)NCCCOCCOCCOCCCNc2cccc3c2C(=O)N(C2CCC(=O)NC2=O)C3=O)cc1` (stereo not given), the Activity entry in assay [1] was “Dose-Dependent Effect”; in assay [3], 100%. Further, the EC50 in assay [2] was found to be 245 nM.

For the compound `CS(=O)(=O)c1ccc(C(=O)NCCCOCCOCCOCCCNc2cccc3c2C(=O)N(C2CCC(=O)NC2=O)C3=O)cc1` (stereo not given), the outcome in [9] was inactive.

Consider `CN1C(=O)CCC(N2C(=O)c3cccc(NCCCOCCCCOCCCNC(=O)c4ccc(S(N)(=O)=O)cc4)c3C2=O)C1=O` (stereo not given), for which the outcome in assay [9] was inactive.

Take `CN1C(=O)CCC(N2C(=O)c3cccc(NCCCOCCOCCOCCCNC(=O)c4ccc(S(N)(=O)=O)cc4)c3C2=O)C1=O` (stereo not given): the result in assay [9] was inactive.
